A short description of data set [1]: Partition coefficient by standard shake-flask techniquesat 37 C, using octanol and cyclohexane. It counts as physicochemical. The procedure, abridged: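 Shake-flask partitioning at 37 °C. About 1 mg of compound dissolved in 4.5 mL 0.05 M PIPES, pH 6.5. Aqueous aliquot shaken 2 h with an equal volume of octanol (H-bonding) or cyclohexane (non-H-bonding), then centrifuged. Both phases assayed by HPLC. Delta log P is derived from the octanol and cyclohexane log D values. Mean of at least two determinations.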

A further data set in a line: logD (pH 6.5). As to conditions: buffer.
The target of data set [2] is T1, Endothelin receptor type B (Homo sapiens, UniProt P24530).
T1 sequence (P24530 whole entry): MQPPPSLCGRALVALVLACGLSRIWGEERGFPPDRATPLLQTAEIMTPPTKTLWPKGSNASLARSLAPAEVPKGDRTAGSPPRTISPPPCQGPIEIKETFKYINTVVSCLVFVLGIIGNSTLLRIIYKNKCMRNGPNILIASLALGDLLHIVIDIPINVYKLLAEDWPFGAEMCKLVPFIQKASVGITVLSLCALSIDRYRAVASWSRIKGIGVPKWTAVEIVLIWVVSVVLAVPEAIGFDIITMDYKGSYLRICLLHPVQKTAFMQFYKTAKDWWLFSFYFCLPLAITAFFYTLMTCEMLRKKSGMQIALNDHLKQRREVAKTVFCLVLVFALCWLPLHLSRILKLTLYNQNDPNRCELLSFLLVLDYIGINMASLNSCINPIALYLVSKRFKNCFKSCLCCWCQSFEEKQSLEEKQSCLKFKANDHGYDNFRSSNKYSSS
The data set is described as follows: Inhibitory activity was evaluated against human Endothelin B receptor. The gist of the method: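 Human ETA or ETB receptors expressed in CHO cells. Binding inhibition tested at 11 concentrations from 10⁻¹⁰ to 10⁻⁵ M, in duplicate. IC50 is the mean of at least 2 measurements (n = 2).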

A further data set addresses T2, Endothelin-1 receptor (Homo sapiens, UniProt P25101).
T2 sequence (P25101 whole entry): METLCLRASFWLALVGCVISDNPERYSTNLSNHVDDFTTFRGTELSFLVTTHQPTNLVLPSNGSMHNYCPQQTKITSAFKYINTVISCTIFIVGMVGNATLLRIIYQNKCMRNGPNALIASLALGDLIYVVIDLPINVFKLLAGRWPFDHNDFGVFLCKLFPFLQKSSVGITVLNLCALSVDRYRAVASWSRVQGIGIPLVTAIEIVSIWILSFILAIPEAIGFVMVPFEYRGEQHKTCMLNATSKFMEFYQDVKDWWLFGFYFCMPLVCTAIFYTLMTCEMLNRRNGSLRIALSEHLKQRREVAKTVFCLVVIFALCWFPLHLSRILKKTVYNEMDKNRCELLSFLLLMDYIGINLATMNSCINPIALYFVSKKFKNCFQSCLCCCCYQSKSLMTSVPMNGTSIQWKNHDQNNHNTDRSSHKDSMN
In words: Inhibitory activity was evaluated against human Endothelin A receptor. The procedure, abridged: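 Human ETA or ETB receptors expressed in CHO cells. Binding inhibition tested at 11 concentrations from 10⁻¹⁰ to 10⁻⁵ M, in duplicate.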

The nature of data set [3]: Total absorption was estimated by area under curve (AUC) after intraduodenal administration in rat. As to conditions: in vivo, id. Also on record: concentration or dose not given beside the values.
The nature of data set [4]: Oral bioavailability of compound at a dose of 10 mg/kg was determined in rat. It is filed as ADME, organism-based. As to conditions: in vivo. The procedure, abridged:
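Male Sprague-Dawley rats, n = 4 per group. 10 mg/kg given by gavage or as a slow iv bolus into the jugular vein, 10 mg/mL in ethanol–propylene glycol–D5W (20:30:50) with 1 equiv NaOH. Tail-vein plasma sampled up to 12 h and assayed by HPLC after extraction. F is the dose-corrected ratio of oral to iv AUC0–∞.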

Molecules are shown by their SMILES. Bounds are passed on as bounds.

In the case of `COc1cccc(Oc2c(NS(=O)(=O)c3ccc(C(C)(C)C)cc3)ncnc2OCCO)c1`, the “delta Log P” value in data set [1] is listed as 2.37. For the same compound, the logD in “logD (pH 6.5)” came to 1.98.
For `Cc1[nH]c([C@@H](Cc2cn(C)c3ccccc23)NC(=O)[C@H](CC(C)C)NC(=O)NC2CCCCC2)nc1C(=O)O`, the IC50 in data set [2] was 34000 nM; against Endothelin-1 receptor, 11 nM. Besides, the “delta Log P” value in data set [1] is listed as 5.92. In data set [3], the AUC was 4.33 ng·h/mL.
The like results for `Cc1oc([C@@H](Cc2cn(C)c3ccccc23)NC(=O)[C@H](CC(C)C)NC(=O)N(C)C2CCCCC2)nc1C(=O)O` were, in that order, more than 100000 nM, 25 nM, 4.05 and 833 ng·h/mL.
For the compound `Cc1[nH]c([C@@H](Cc2cn(C)c3ccccc23)NC(=O)[C@H](CC(C)C)NC(=O)CC2CCCCC2)nc1C(=O)O`, the IC50 in data set [2] was more than 90000 nM; at Endothelin-1 receptor, 470 nM. Moreover, the “delta Log P” value in data set [1] was determined as 5.66.
`Cc1[nH]c([C@@H](Cc2cn(C)c3ccccc23)NC(=O)[C@H](CC(C)C)OC(=O)NC2CCCCC2)nc1C(=O)O`: the IC50 in data set [2] was found to be 54000 nM; against Endothelin-1 receptor, 9.3 nM. In addition, the “delta Log P” value in data set [1] is given as more than 6.1. In data set [3], the area under the curve (AUC) was 347 ng·h/mL.
Regarding `Cc1oc([C@@H](Cc2cn(C)c3ccccc23)NC(=O)[C@H](CC(C)C)OC(=O)N(C)C2CCCCC2)nc1C(=O)O`, the half-maximal inhibitory concentration (IC50) in data set [2] stood at 90000 nM; against Endothelin-1 receptor it was 4.6 nM. For the same compound, the “delta Log P” value in data set [1] was determined as 3.82. Moreover, in data set [3], the exposure (AUC) is 1840 ng·h/mL. For the same compound, the bioavailability in data set [4] was 13.5%.
`Cc1oc([C@@H](Cc2cn(C)c3ccccc23)NC(=O)[C@H](CC(C)C)NC(=O)CC2CCCCC2)nc1C(=O)O`: the half-maximal inhibitory concentration (IC50) in data set [2] was more than 100000 nM. Also, in data set [1], the “delta Log P” value was determined as 3.78.
Turning to `Cc1oc([C@@H](Cc2cn(C)c3ccccc23)NC(=O)[C@H](CC(C)C)OC(=O)NC2CCCCC2)nc1C(=O)O`, the half-inhibitory concentration (IC50) in data set [2] was 48000 nM; against Endothelin-1 receptor, 21 nM. In data set [1], the “delta Log P” value is on record as 4.04. Moreover, the exposure (AUC) in data set [3] is 815 ng·h/mL.
The like results for `Cc1oc([C@@H](Cc2cn(C)c3ccccc23)NC(=O)[C@@H](CC(=O)NC2CCCCC2)CC(C)C)nc1C(=O)O` were, in that order, more than 100000 nM, 310 nM, 3.82 and 292 ng·h/mL.
The like results for `Cc1oc([C@@H](Cc2cn(C)c3ccccc23)NC(=O)[C@H](CC(C)C)NC(=O)OC2CCCCC2)nc1C(=O)O` were, in that order, more than 100000 nM, 41 nM, 4.66 and 1360 ng·h/mL.
The like results for `Cc1[nH]c([C@@H](Cc2cn(C)c3ccccc23)NC(=O)[C@@H](CC(=O)NC2CCCCC2)CC(C)C)nc1C(=O)O` were, in that order, more than 100000 nM, 29 nM, more than 6.2 and 81.7 ng·h/mL.
For `Cc1[nH]c([C@@H](Cc2cn(C)c3ccccc23)NC(=O)[C@H](CC(C)C)N(C)C(=O)NC2CCCCC2)nc1C(=O)O`, the IC50 in data set [2] is more than 100000 nM; on Endothelin-1 receptor, 22 nM. Moreover, in data set [1], the “delta Log P” value is more than 6. The AUC in data set [3] was 247 ng·h/mL.
With `Cc1[nH]c([C@@H](Cc2cn(C)c3ccccc23)NC(=O)[C@H](CC(C)C)NC(=O)OC2CCCCC2)nc1C(=O)O`, the values for the IC50 (in data set [2]; against Endothelin-1 receptor) were more than 100000 nM and 76 nM, respectively. Also, the “delta Log P” value in data set [1] is given as more than 6.2. Further, in data set [3], the area under the curve (AUC) is 168 ng·h/mL.
On to `Cc1oc([C@@H](Cc2cn(C)c3ccccc23)NC(=O)[C@H](CC(C)C)OC(=O)OC2CCCCC2)nc1C(=O)O`, for which the half-maximal inhibitory concentration (IC50) in data set [2] amounted to 79000 nM; against Endothelin-1 receptor it was 17 nM. Besides, the “delta Log P” value in data set [1] is reported as 3.71. Besides, the AUC in data set [3] was 1760 ng·h/mL.
As for `Cc1oc([C@@H](Cc2cn(C)c3ccccc23)NC(=O)[C@H](CC(C)C)N(C)C(=O)NC2CCCCC2)nc1C(=O)O`, the 50% inhibitory concentration (IC50) in data set [2] was more than 100000 nM; against Endothelin-1 receptor, 450 nM. Further, the “delta Log P” value in data set [1] is 4.59. In addition, in data set [3], the area under the curve (AUC) was 983 ng·h/mL.
With `Cc1[nH]c([C@@H](Cc2cn(C)c3ccccc23)NC(=O)[C@H](CC(C)C)NC(=O)N(C)C2CCCCC2)nc1C(=O)O`, the figures for the IC50 (in data set [2]; on Endothelin-1 receptor) were 20000 nM and 1.8 nM, respectively. In data set [1], the “delta Log P” value came to 5.4. For the same compound, the exposure (AUC) in data set [3] is 103 ng·h/mL.
In the case of `CCCN(Cc1ccc(-c2ccccc2-c2nnn[nH]2)cc1)c1ncccc1C(=O)O`, the “delta Log P” value in data set [1] was found to be 2.45. In “logD (pH 6.5)”, the logD was -0.85.
On to `Cc1oc([C@@H](Cc2cn(C)c3ccccc23)NC(=O)[C@H](CC(C)C)NC(=O)NC2CCCCC2)nc1C(=O)O`, for which the concentration for half-maximal inhibition (IC50) in data set [2] was more than 100000 nM; at Endothelin-1 receptor, 220 nM. In data set [1], the “delta Log P” value is more than 6.1. For the same compound, the AUC in data set [3] is 193 ng·h/mL.
Consider `Cn1c(=O)c2[nH]cnc2n(C)c1=O.O` [THEOPHYLLINE], for which, in data set [1], the “delta Log P” value worked out at 1.53. The compound further gave a logD in “logD (pH 6.5)” of -0.12.

One may read the logD as lipophilicity at a set pH, counting ionised and neutral species. For orientation: IC50 means the concentration needed to halve the response being measured. For orientation: AUC means the area under the concentration-time curve, a measure of exposure. Usually bioavailability stands for dose-corrected exposure relative to a reference, in per cent.
